Assay results as given in ChEMBL document CHEMBL3992538, “Hybrids of thienopyrimidinones and thiouracils as anti-tubercular agents: SAR and docking studies” (Eur J Med Chem, 2017).
Converted amounts (≈) assume the structure as drawn.

How the values were obtained:
[1] = Selectivity index, ratio of GI50 for human HeLa cells to MIC for active stage of Mycobacterium tuberculosis H37Ra ATCC 25177; assay type: toxicity, cell-based; details: read-out: Selectivity Index
How it was run: (§1)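 Selectivity index is the cytotoxic GI50 against the named human cell line divided by the antimycobacterial value. Activity counted as specific when SI >10.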

[2] = Selectivity index, ratio of GI50 for human HeLa cells to MIC for active stage of Mycobacterium tuberculosis H37Ra ATCC 25177 infected in human THP1 cells; assay type: toxicity, cell-based; details: read-out: Selectivity Index; how it was run: as §1
[3] = tested on: Mycobacterium tuberculosis; experiment: Antitubercular activity against dormant stage of Mycobacterium tuberculosis H37Ra ATCC 25177 after 12 days by XTT reduction menadione assay; assay type: functional; details: H37Ra ATCC 25177, 288 h
How it was run: (§2)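 M. tuberculosis H37Ra (ATCC 25177), grown to log phase (OD 1.0) in M. pheli medium from -70°C stock, subcultured once before inoculation. Incubation 8 days (active) or 12 days (dormant). XRMA read-out as absorbance at 470 nm.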

[4] = Selectivity index, ratio of GI50 for human HeLa cells to MIC for dormant stage of Mycobacterium tuberculosis H37Ra ATCC 25177; assay type: toxicity, cell-based; details: read-out: Selectivity Index; how it was run: as §1
[5] = Selectivity index, ratio of GI50 for human A549 cells to MIC for active stage of Mycobacterium tuberculosis H37Ra ATCC 25177; assay type: toxicity; details: read-out: Selectivity Index; how it was run: as §1
[6] = tested on: Mycobacterium tuberculosis; experiment: Antitubercular activity against dormant stage of Mycobacterium tuberculosis H37Ra ATCC 25177 infected in human THP1 cells after 12 days by nitrate reductase assay; assay type: functional; details: H37Ra ATCC 25177, 288 h
How it was run: (§3)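 Ex vivo test of H37Ra in THP-1 cells by nitrate reductase assay, absorbance read at 540 nm. Active stage incubated 8 days and dormant stage 12 days. H37Ra (ATCC 25177) grown in M. pheli medium to OD 1.0 and subcultured once from -70°C stock.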

[7] = Cytotoxicity against human THP1 cells assessed as growth inhibition by MTT assay; assay type: cell-based; details: THP-1 cells
How it was run: (§4)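 MTT assay in duplicate on THP-1 leukaemia, A549 lung adenocarcinoma, PANC-1 pancreatic adenocarcinoma and HeLa cervical carcinoma cells, all obtained from ECCC.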

[8] = tested on: Mycobacterium tuberculosis; experiment: Antitubercular activity against active stage of Mycobacterium tuberculosis H37Ra ATCC 25177 after 8 days by XTT reduction menadione assay; assay type: functional; details: H37Ra ATCC 25177, 192 h; how it was run: as §2
[9] = Selectivity index, ratio of GI50 for human PANC1 cells to MIC for dormant stage of Mycobacterium tuberculosis H37Ra ATCC 25177; assay type: toxicity; details: PANC-1 cells, read-out: Selectivity Index; how it was run: as §1
[10] = Selectivity index, ratio of GI50 for human A549 cells to MIC for dormant stage of Mycobacterium tuberculosis H37Ra ATCC 25177 infected in human THP1 cells; assay type: toxicity, cell-based; details: read-out: Selectivity Index; how it was run: as §1
[11] = tested on: Mycobacterium tuberculosis; experiment: Antitubercular activity against active stage of Mycobacterium tuberculosis H37Ra ATCC 25177 infected in human THP1 cells after 8 days by nitrate reductase assay; assay type: functional; details: H37Ra ATCC 25177, 192 h; how it was run: as §3
[12] = Selectivity index, ratio of GI50 for human PANC1 cells to MIC for active stage of Mycobacterium tuberculosis H37Ra ATCC 25177 infected in human THP1 cells; assay type: toxicity, cell-based; details: PANC-1 cells, read-out: Selectivity Index; how it was run: as §1
[13] = Selectivity index, ratio of GI50 for human PANC1 cells to MIC for dormant stage of Mycobacterium tuberculosis H37Ra ATCC 25177 infected in human THP1 cells; assay type: toxicity, cell-based; details: PANC-1 cells, read-out: Selectivity Index; how it was run: as §1
[14] = Cytotoxicity against human A549 cells assessed as growth inhibition by MTT assay; assay type: cell-based; how it was run: as §4
[15] = Cytotoxicity against human HeLa cells assessed as growth inhibition by MTT assay; assay type: cell-based; how it was run: as §4
[16] = Cytotoxicity against human PANC1 cells assessed as growth inhibition by MTT assay; assay type: cell-based; details: PANC-1 cells; how it was run: as §4
[17] = Selectivity index, ratio of GI50 for human A549 cells to MIC for active stage of Mycobacterium tuberculosis H37Ra ATCC 25177 infected in human THP1 cells; assay type: toxicity, cell-based; details: read-out: Selectivity Index; how it was run: as §1
[18] = Selectivity index, ratio of GI50 for human HeLa cells to MIC for dormant stage of Mycobacterium tuberculosis H37Ra ATCC 25177 infected in human THP1 cells; assay type: toxicity, cell-based; details: read-out: Selectivity Index; how it was run: as §1
[19] = Selectivity index, ratio of GI50 for human A549 cells to MIC for dormant stage of Mycobacterium tuberculosis H37Ra ATCC 25177; assay type: toxicity; details: read-out: Selectivity Index; how it was run: as §1
[20] = Selectivity index, ratio of GI50 for human PANC1 cells to MIC for active stage of Mycobacterium tuberculosis H37Ra ATCC 25177; assay type: toxicity; details: PANC-1 cells, read-out: Selectivity Index; how it was run: as §1

Row | Structure (SMILES) | selectivity ratio [1] | selectivity ratio [2] | MIC [3] [µg/mL] | selectivity ratio [4] | selectivity ratio [5] | MIC [6] [µg/mL] | GI50 [7] [µg/mL] | MIC [8] [µg/mL] | selectivity ratio [9] | selectivity ratio [10] | MIC [11] [µg/mL] | selectivity ratio [12] | selectivity ratio [13] | GI50 [14] [µg/mL] | GI50 [15] [µg/mL] | GI50 [16] [µg/mL] | selectivity ratio [17] | selectivity ratio [18] | selectivity ratio [19] | selectivity ratio [20]
1 | CCCc1cc2c(=O)n(CCCSc3nc(-c4cc(OC)c(OC)c(OC)c4)c(C#N)c(=O)[nH]3)cnc2s1 | 2 | 2 | 19.1 (≈ 34.5 µM) | 3 | > 3 | 11.9 (≈ 21.5 µM) | > 100 | > 30 | > 5 | > 8 | > 30 | > 3 | > 8 | > 100 | 52.5 (≈ 94.8 µM) | > 100 | > 3 | 4 | > 5 | > 3
2 | CCCCCCc1cc2c(=O)n(CCSc3nc(-c4cc(OC)c(OC)c(OC)c4)c(C#N)c(=O)[nH]3)cnc2s1 | 5 | 4 | 19.1 (≈ 32.8 µM) | 4 | 6 | 18.8 (≈ 32.3 µM) | 96.4 (≈ 166 µM) | 15.6 (≈ 26.8 µM) | 2 | 5 | 17.1 (≈ 29.4 µM) | 2 | 2 | 96.8 (≈ 166 µM) | 76.3 (≈ 131 µM) | 36.5 (≈ 62.7 µM) | 6 | 4 | 5 | 2
3 | COc1cc(-c2nc(SCCCn3cnc4sc5c(c4c3=O)CCCC5)n(Cc3ccccc3)c(=O)c2C#N)cc(OC)c1OC | 2 | 2 | > 30 | 2 | > 3 | > 30 | > 100 | > 30 | 2 | > 3 | > 30 | 2 | 2 | > 100 | 72.1 (≈ 110 µM) | 51.9 (≈ 79.1 µM) | > 3 | 2 | > 3 | 2
4 | CCCCCCCCCCCn1c(SCCCn2cnc3sc4c(c3c2=O)CCCC4)nc(-c2cc(OC)c(OC)c(OC)c2)c(C#N)c1=O | > 3 | > 3 | > 30 | > 3 | > 3 | > 30 | > 100 | > 30 | > 3 | > 3 | > 30 | > 3 | > 3 | > 100 | > 100 | > 100 | > 3 | > 3 | > 3 | > 3
5 | COc1cc(-c2nc(SCCCn3cnc4sc5c(c4c3=O)CCCC5)n(CCC(F)(F)C(F)(F)C(F)(F)C(F)(F)C(F)(F)C(F)(F)F)c(=O)c2C#N)cc(OC)c1OC | > 3 | > 3 | 11.7 (≈ 12.8 µM) | > 8 | > 3 | 8.8 (≈ 9.65 µM) | > 100 | > 30 | > 8 | > 11 | > 30 | > 3 | > 11 | > 100 | > 100 | > 100 | > 3 | > 11 | > 8 | > 3
6 | COc1cc(-c2nc(SCCCn3cnc4sc5c(c4c3=O)CCCC5)n(CCCn3cnc4sc5c(c4c3=O)CCCC5)c(=O)c2C#N)cc(OC)c1OC | 3 | 3 | > 30 | 3 | 3 | > 30 | 81.4 (≈ 100 µM) | > 30 | > 3 | 3 | > 30 | > 3 | > 3 | 83.1 (≈ 102 µM) | 89.6 (≈ 110 µM) | > 100 | < 3 | < 3 | < 3 | > 3
7 | COc1cc(-c2[nH]c(=S)[nH]c(=O)c2C#N)cc(OC)c1OC | 2 | 2 | 17.3 (≈ 54.2 µM) | 4 | > 3 | 11.3 (≈ 35.4 µM) | > 100 | > 30 | > 6 | > 9 | > 30 | > 3 | > 9 | > 100 | 63.7 (≈ 199 µM) | > 100 | > 3 | 6 | > 6 | > 3
8 | COc1cc(-c2nc(SCCCn3cnc4sc5c(c4c3=O)CCCC5)n(Cc3c(F)c(F)c(F)c(F)c3F)c(=O)c2C#N)cc(OC)c1OC | > 3 | > 3 | 28.3 (≈ 37.9 µM) | > 4 | > 3 | 26.5 (≈ 35.5 µM) | > 100 | > 30 | > 4 | > 4 | > 30 | > 3 | > 4 | > 100 | > 100 | > 100 | > 3 | > 4 | > 4 | > 3
